ChEMBL document CHEMBL4229550, “An antimycobacterial pleuromutilin analogue effective against dormant bacilli” (Bioorg Med Chem, 2018)
In brackets after ≈: the same amount, converted by molar mass. Activity calls are given as the source filed them. The rule behind the calls is not given here.

Tests used:
[1] = tested on: Mycobacterium tuberculosis; assay: Antibacterial activity against Mycobacterium tuberculosis; type: functional; conditions: read-out: MIC100
Outline: (§1)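 Mtb H37Rv grown in 7H9/OADC at 37 °C with shaking to OD600 0.5. The 0.5-OD culture is exposed aerobically to serial dilutions for 15 days at 37 °C. Resazurin (0.02% stock) is then added for 4 h at 37 °C with shaking.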

[2] = tested on: Mycobacterium tuberculosis; assay: Antibacterial activity against replicating Mycobacterium tuberculosis H37Rv incubated for 15 days under aerobic condition by MABA; type: functional; conditions: 360 h, read-out: MIC100; outline: as §1
Escherichia coli [3] = assay: Inhibition of protein translation/transcription in Escherichia coli S30 cell extract at 0.1 ug/ml using circular DNA with pBESTluc after 60 mins by luciferase reporter gene assay; type: functional
Outline: (§2)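 Coupled transcription/translation used E. coli S30 extract, amino acid mix and premix, with the pBESTluc template carrying firefly luciferase under the tac promoter. Compounds were added in DMSO and reactions were started with DNA. Incubation was 60 min at 37 °C, stopped on ice, and luciferase was read after adding assay substrate.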

Escherichia coli [4] = assay: Inhibition of protein translation/transcription in Escherichia coli S30 cell extract at 0.5 ug/ml using circular DNA with pBESTluc after 60 mins by luciferase reporter gene assay; type: functional; outline: as §2
Vero = assay: Cytotoxicity against African green monkey Vero cells assessed as reduction in cell viability after 72 hrs by MTT assay; type: cell-based; conditions: Chlorocebus sabaeus
Outline: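 Vero cells were grown in complete EMEM with 10% FBS and exposed for 72 h to 0.78–200 µg/mL. The medium was then swapped for phenol-red-free EMEM and MTT was added. Formazan absorbance was read at 570 nm to give IC50.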

[5] = Selectivity index, ratio of IC50 for African green monkey Vero cells to MIC100 for replicating Mycobacterium tuberculosis H37Rv by MABA; type: toxicity; conditions: read-out: Selectivity Index
Outline: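 Vero cells are cultured in EMEM with 10% FBS and exposed for 72 h to 0.78–200 µg/mL. Medium is switched to phenol-red-free EMEM, MTT is added, and formazan is read at 570 nm to give IC50. The selectivity index is Vero IC50 divided by the MABA MIC.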

In the case of C=C[C@]1(C)C[C@@H](OC(=O)CSC(C)(C)CNC(=O)[C@H](N)CC(C)C)[C@]2(C)[C@H](C)CC[C@]3(CC[C@@H](O)[C@H]32)[C@@H](C)[C@@H]1O, the MIC [1] was < 6.25 µg/mL, the MIC [2] was 3.06 µg/mL (≈ 5.27 µM) and the inhibition (Escherichia coli [3]) was “Active”. The inhibition (Escherichia coli [4]) was “Active”, the IC50 (Vero) was 35 µg/mL (≈ 60.3 µM) and the selectivity ratio [5] was 11.4.
